Reference: ChEMBL document CHEMBL2016460, “Synthesis, biological evaluation, and molecular docking studies of 2,6-dinitro-4-(trifluoromethyl)phenoxysalicylaldoxime derivatives as novel antitubulin agents” (Bioorg Med Chem, 2012)

What was measured:
MCF7 [1] = test: Antiproliferative activity against human MCF7 cells after 48 hrs by MTT assay; type: functional, cell-based; conditions: MCF7, 48 h
Summary of the method: (§1)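 Cells were seeded into 96-well plates in complete medium and preincubated 24 h at 37 °C, 5% CO2. Compounds at preset concentrations were added to six wells, with colchicine and CA-4 run alongside as references, and exposed for 48 h. MTT (2.5 mg mL^-1 in PBS) was added for 4 h, followed by SDS/isobutyl alcohol/HCl extraction overnight at 37 °C. OD was read at 570 nm, with three replicate wells per concentration.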

[2] = Inhibition of bovine tubulin polymerization after 20 mins by spectrophotometry; parameters: species or system Bos taurus
Summary of the method: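 Tubulin was preincubated in glutamate buffer at 30 °C and then cooled to 0 °C. GTP was added, samples were moved to 0 °C cuvettes and warmed to 30 °C, and assembly was followed turbidimetrically in a recording spectrophotometer. IC50 was taken as the concentration inhibiting the extent of assembly by 50% after 20 min.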

HepG2 = test: Antiproliferative activity against human HepG2 cells after 48 hrs by MTT assay; type: functional, cell-based; conditions: HepG2, 48 h; summary of the method: as §1
A549 = test: Antiproliferative activity against human A549 cells after 48 hrs by MTT assay; type: functional, cell-based; conditions: A549, 48 h; summary of the method: as §1
MCF7 [3] = test: Induction of apoptosis in human MCF7 cells assessed as late apoptotic cells at 0.25 uM incubated for 24 hrs by Annexin-V-FITC/PI staining based flow cytometry (reference value: 3.17 %); type: functional
MCF7 [4] = test: Induction of apoptosis in human MCF7 cells assessed as early apoptotic cells at 0.01 uM incubated for 24 hrs by Annexin-V-FITC/PI staining based flow cytometry (reference value: 7.4 %); type: functional
MCF7 [5] = test: Induction of apoptosis in human MCF7 cells assessed as late apoptotic cells incubated for 24 hrs by Annexin-V-FITC/PI staining based flow cytometry; type: functional, cell-based
MCF7 [6] = test: Induction of apoptosis in human MCF7 cells assessed as early apoptotic cells at 0.05 uM incubated for 24 hrs by Annexin-V-FITC/PI staining based flow cytometry (reference value: 7.4 %); type: functional
MCF7 [7] = test: Induction of apoptosis in human MCF7 cells assessed as late apoptotic cells at 0.01 uM incubated for 24 hrs by Annexin-V-FITC/PI staining based flow cytometry (reference value: 3.17 %); type: functional
MCF7 [8] = test: Induction of apoptosis in human MCF7 cells assessed as early apoptotic cells at 0.25 uM incubated for 24 hrs by Annexin-V-FITC/PI staining based flow cytometry (reference value: 7.4 %); type: functional
MCF7 [9] = test: Induction of apoptosis in human MCF7 cells assessed as late apoptotic cells at 0.05 uM incubated for 24 hrs by Annexin-V-FITC/PI staining based flow cytometry (reference value: 3.17 %); type: functional

Row | SMILES | IC50 (MCF7 [1]) | IC50 [2] | IC50 (HepG2) | IC50 (A549) | Activity (MCF7 [3]) | Activity (MCF7 [4]) | Activity (MCF7 [5]) | Activity (MCF7 [6]) | Activity (MCF7 [7]) | Activity (MCF7 [8]) | Activity (MCF7 [9])
1 | O=[N+]([O-])c1cc(C(F)(F)F)cc([N+](=O)[O-])c1Oc1ccc(Br)cc1/C=N/OCc1ccccc1Cl | 2840 nM | 13200 nM | 1240 nM | 3430 nM | – | – | – | – | – | – | –
2 | COc1cc2c(c(OC)c1OC)-c1ccc(OC)c(=O)cc1[C@@H](NC(C)=O)CC2 [COLCHICINE] | 530 nM | 1720 nM | 230 nM | 750 nM | – | – | – | – | – | – | –
3 | O=[N+]([O-])c1cc(C(F)(F)F)cc([N+](=O)[O-])c1Oc1c(Br)cc(Br)cc1/C=N/OCc1ccc(Cl)cc1Cl | 2090 nM | 15700 nM | 1050 nM | 6190 nM | – | – | – | – | – | – | –
4 | O=[N+]([O-])c1cc(C(F)(F)F)cc([N+](=O)[O-])c1Oc1ccccc1/C=N\OCc1ccccc1 | 1330 nM | 14000 nM | 1330 nM | 1470 nM | – | – | – | – | – | – | –
5 | O=[N+]([O-])c1cc(C(F)(F)F)cc([N+](=O)[O-])c1Oc1c(Cl)cc(Cl)cc1/C=N\OCc1ccccc1 | 1210 nM | 9020 nM | 1120 nM | 1450 nM | – | – | – | – | – | – | –
6 | O=[N+]([O-])c1cc(C(F)(F)F)cc([N+](=O)[O-])c1Oc1ccccc1/C=N/OCc1ccccc1Cl | 1100 nM | 6920 nM | 1170 nM | 1430 nM | – | – | – | – | – | – | –
7 | O=[N+]([O-])c1cc(C(F)(F)F)cc([N+](=O)[O-])c1Oc1ccc(Br)cc1/C=N\OCc1ccccc1F | 1120 nM | 6900 nM | 890 nM | 1280 nM | – | – | – | – | – | – | –
8 | COc1ccc(/C=C\c2cc(OC)c(OC)c(OC)c2)cc1O [COMBRETASTATIN A4] | 410 nM | 700 nM | 190 nM | 90 nM | – | – | – | – | – | – | –
9 | O=[N+]([O-])c1cc(C(F)(F)F)cc([N+](=O)[O-])c1Oc1ccc(Cl)cc1/C=N\OCc1ccc(Cl)cc1Cl | 1140 nM | 7540 nM | 1280 nM | 3440 nM | – | – | – | – | – | – | –
10 | O=[N+]([O-])c1cc(C(F)(F)F)cc([N+](=O)[O-])c1Oc1c(Br)cc(Br)cc1/C=N\OCc1ccccc1Cl | 2320 nM | 18100 nM | 2450 nM | 4120 nM | – | – | – | – | – | – | –
11 | O=[N+]([O-])c1cc(C(F)(F)F)cc([N+](=O)[O-])c1Oc1c(Cl)cc(Cl)cc1/C=N\OCc1ccccc1F | 800 nM | 3650 nM | 820 nM | 1230 nM | – | – | – | – | – | – | –
12 | O=[N+]([O-])c1cc(C(F)(F)F)cc([N+](=O)[O-])c1Oc1c(Br)cc(Br)cc1/C=N\OCc1ccccc1 | 1830 nM | 18000 nM | 1480 nM | 2150 nM | – | – | – | – | – | – | –
13 | O=[N+]([O-])c1cc(C(F)(F)F)cc([N+](=O)[O-])c1Oc1ccccc1/C=N\OCc1ccccc1F | 700 nM | 3060 nM | 680 nM | 860 nM | 9.65% | 17.32% | Dose-dependent effect | 27.64% | 4.46% | 34.51% | 7.72%
14 | O=[N+]([O-])c1cc(C(F)(F)F)cc([N+](=O)[O-])c1Oc1ccccc1/C=N/OCc1ccc(Cl)cc1Cl | 940 nM | 4080 nM | 1020 nM | 1610 nM | – | – | – | – | – | – | –
15 | O=[N+]([O-])c1cc(C(F)(F)F)cc([N+](=O)[O-])c1Oc1c(Cl)cc(Cl)cc1/C=N/OCc1ccc(Cl)cc1Cl | 1030 nM | 6180 nM | 940 nM | 1420 nM | – | – | – | – | – | – | –
16 | O=[N+]([O-])c1cc(C(F)(F)F)cc([N+](=O)[O-])c1Oc1c(Br)cc(Br)cc1/C=N\OCc1ccccc1F | 880 nM | 4530 nM | 1100 nM | 1560 nM | – | – | – | – | – | – | –
17 | O=[N+]([O-])c1cc(C(F)(F)F)cc([N+](=O)[O-])c1Oc1ccc(Cl)cc1/C=N\OCc1ccccc1 | 1220 nM | 30900 nM | 1790 nM | 3410 nM | – | – | – | – | – | – | –
18 | O=[N+]([O-])c1cc(C(F)(F)F)cc([N+](=O)[O-])c1Oc1c(Cl)cc(Cl)cc1/C=N/OCc1ccccc1Cl | 1960 nM | 16100 nM | 1120 nM | 2160 nM | – | – | – | – | – | – | –
19 | O=[N+]([O-])c1cc(C(F)(F)F)cc([N+](=O)[O-])c1Oc1ccc(Br)cc1/C=N\OCc1ccccc1 | 1150 nM | 15400 nM | 1180 nM | 2240 nM | – | – | – | – | – | – | –
20 | O=[N+]([O-])c1cc(C(F)(F)F)cc([N+](=O)[O-])c1Oc1ccc(Br)cc1/C=N\OCc1ccc(Cl)cc1Cl | 1340 nM | 7060 nM | 1070 nM | 2060 nM | – | – | – | – | – | – | –
21 | O=[N+]([O-])c1cc(C(F)(F)F)cc([N+](=O)[O-])c1Oc1ccc(Cl)cc1/C=N\OCc1ccccc1F | 1110 nM | 7070 nM | 1020 nM | 2570 nM | – | – | – | – | – | – | –
22 | O=[N+]([O-])c1cc(C(F)(F)F)cc([N+](=O)[O-])c1Oc1ccc(Cl)cc1/C=N\OCc1ccccc1Cl | 3950 nM | 9050 nM | 1510 nM | 5030 nM | – | – | – | – | – | – | –
